# From PubChem
# Hits are enriched below; roughly 1.9% of the tested compounds scored in any of these assays.
# pCIP destab: p/CIP-EGFP fusion destabilizers, primary screen, fluorescence, F442A cells. 16 h. decrease of EGFP signal, % at 10 µM. 290,000 compounds, 0.01% hits;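 active means EGFP signal decrease of at least 30% at 10 µM or well 3 SD below plate mean, unless failing retest; inactive means the rest, including hits failing retest or dose response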
# NS3 helicase inh: inhibitors of HCV NS3 helicase, primary screen, biochemical, Cy5 molecular beacon fluorescence; NS3 helicase DNA unwinding; inhibition, % at 10.9 µM; 290,000 compounds, 0.56% hits; AID 1800, 2009;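 active means inhibition above the mean of all tested compounds plus 3 SD, set per campaign, cut at about 35% in these data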;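 further: 0% = DMSO wells and 100% = thioflavine S control wells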
#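 assay system = NS3 helicase fragment of HCV | buffer or medium = MOPS pH 6.5, MgCl2, DTT, Tween20, BSA | timing = 60 min unwinding reaction at 25 °C after ATP addition | signal = Cy5 beacon fluorescence read at start and 1 h | read-out basis = % inhibition of unwinding | control set = low DMSO, high thioflavine S at 110 µM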
# HCV core dimer: inhibitors of HCV core protein dimerization, primary screen, biochemical, TR-FRET, high-throughput. 300,000 compounds, 0.33% hits. inhibition, % at 5 µM. TR-FRET GST/Flag-core106 dimerization, 1536-well;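 active means inhibition above the mean of all tested compounds plus 3 SD, set per screening campaign, cut at about 45% in these data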
#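 Assay system: GST-tagged and Flag-tagged HCV core protein residues 1-106 / Times: compound-protein-antibody incubation 4 h at 22.5 °C / Signal: time-resolved FRET, ex 340 nm, em 617 and 671 nm / Evaluation: % inhibition based on acceptor/donor emission ratio / Benchmarks: wells lacking GST-core106 and wells with excess unlabelled core106 / Repeats: singlicate, one well per compound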
# DNA FID counter: compounds displacing fluorescent DNA intercalator, primary screen, artefact control for HCV NS3 helicase inhibitor project, biochemical, FID fluorescence. AID 1845, 2009. 290,000 compounds, 0.17% hits. inhibition, % at 7.9 µM. DNA fluorescent intercalator displacement; in the data active means inhibition above about 37%;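 further: 0% = vehicle and 100% = reference compound; higher means more ethidium bromide displaced from hairpin DNA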
# GPR7 antagonist: GPR7 receptor antagonists, primary screen, cell-based, fluorescence, single concentration; AID 1861, 2009; GPR7-expressing cells, fluorescence antagonist assay; inhibition, % at 4.4 µM; 290,000 compounds, 1.1% hits; in the data active means inhibition above about 16%, passing the limit was not always enough;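 further: cells stimulated with the agonist NPW; 0% = agonist with vehicle and 100% = vehicle without agonist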
# The depositor's hits bear a star; . = not tested or not shown.
SMILES,pCIP destab,NS3 helicase inh,HCV core dimer,DNA FID counter,GPR7 antagonist
O=C(Nc1ccc(S(=O)(=O)NCC2CCCO2)cc1)c1ccccc1 (configuration not stated),-10,-2,-3,-3,-5
CC(C)c1ccc(NC(=O)Nc2cc3sccc3n2C)cc1,-9,23,47*,1,-8
O=C1Nc2ccccc2/C1=C/C(=O)c1cccs1,-10,-5,-2,10,26*
CCc1nnc(NC(=O)c2ccc(Cl)c(S(=O)(=O)N3CCc4ccccc43)c2)s1,0,-1,51*,-19,10
O=[N+]([O-])c1cc(Cl)cc2c1nc(NCCO)c1ccccc12,-1,-19,4,1,-3
COc1ccc(C)cc1NC(=O)C(=O)N/N=C(\C)CC(=O)Nc1cccnc1,-10,2,1,-18,-16
Cc1ccc(S(=O)(=O)NCc2ccccc2)cc1C(=O)NCc1ccccn1,-12,3,-6,-2,-13
S=C(NCc1ccccc1)N1CCN(c2cccc(Cl)c2)CC1,-12,1,2,-6,32*
O=C(NCCN1CCOCC1)/C(=C\c1ccc(F)cc1)NC(=O)c1ccccc1,-5,1,-8,4,-3
O=C(Cn1cncn1)N/N=C/c1cccc(Cl)c1,2,-7,1,-2,-2
CN(C)c1cc(NC(=O)CNC(C)(C)C)c2ccccc2n1,4,-12,1,53*,4
CC1(C)C(=O)Nc2ccccc2N1C(=O)CSc1nc(-c2ccccc2)cs1,-4,6,46*,-4,-5
Cc1ccc(Nc2cc(C)nc3ncnn23)cc1,1,-4,-6,-6,-12
Cn1ccnc1SCC(=O)Nc1sccc1C#N,-16,9,71*,-7,-2
Cc1ccc(-c2nc(CS(=O)CC(=O)NCCN3CCCCC3C)c(C)o2)cc1 (configuration not stated),5,-4,11,0,-6
Cc1ccc(NC(=O)Nc2ccc(F)c(Cl)c2)cc1,-5,-5,0,5,29*
CC(=O)NCC(=O)OCc1ccc([N+](=O)[O-])cc1,-24,3,0,2,-2
Cc1cc(O)c(C(=O)/C=C/c2ccc(C(C)C)cc2)c(=O)o1,-5,29,.,-30,-14
O=[N+]([O-])c1ccc2nc(-c3ccc(Cl)cc3)[nH]c2c1,-3,2,3,17,24*
Cc1cccc(OC2CCN(Cc3nc(CC4CC4)no3)CC2)c1,-6,6,3,-8,20*
CCOC(=O)c1nn(-c2sc(C(=O)OC)c(C)c2C(=O)OC)cc1O,-3,0,-4,-12,19*
CCCCCCCC[n+]1cccc2c3ccccc3ccc21,1,-33,3,13,67*
CC1(C)S[C@@H]2[C@H](NC(=O)COc3ccccc3)C(=O)N2C1C(=O)OCC1CCCCC1 (some centres not stated),.,.,7,.,.
O=C(NCCO)c1ccc2nc(-c3ccco3)c(-c3ccco3)nc2c1,-4,13,-5,-1,-9
CCCCCOC(=O)Nc1nnc(CCCCC)s1,4,-6,-3,-15,19*
SMILES,pCIP destab,NS3 helicase inh,HCV core dimer,DNA FID counter,GPR7 antagonist
CC(=O)Nc1sc(N/N=C\c2ccc(O)cc2)nc1-c1cccs1,0,4,2,-11,-13
CC(C)Cn1c(-c2ccco2)csc1=Nc1cccnc1,-10,31,50*,-18,3
CCCC(=O)N1CC(=O)Nc2ccc(C)cc2C1c1ccccc1 (configuration not stated),-11,-11,8,-19,-17
c1ccc(CNc2nc(NCc3ccccc3)c3ccccc3n2)cc1,-7,-39,-2,22,74*
N#C/C(=C\c1ccc(O)c([N+](=O)[O-])c1)c1nc2ccccc2s1,-18,24,.,-21,20*
Cc1nn(C)c(C)c1S(=O)(=O)N(CC(=O)NCCCN1CC(C)CC(C)C1)c1ccc(C(C)C)cc1 (configuration not stated),-10,-21,-7,40*,7
